This note sets out measurements from ChEMBL document CHEMBL1155077, “Kinesin spindle protein (KSP) inhibitors. 9. Discovery of (2S)-4-(2,5-difluorophenyl)-n-[(3R,4S)-3-fluoro-1-methylpiperidin-4-yl]-2-(hydroxymethyl)-N-methyl-2-phenyl-2,5-dihydro-1H-pyrrole-1-carboxamide (MK-0731) for the treatment of taxane-refractory cancer” (J Med Chem, 2008).

The source made the active and inactive calls.

For orientation: IC50 means the concentration that gives 50% inhibition. A word on the EC90: it is the point of the concentration-response curve where the effect stands at 90%. One may read the solubility as the dissolved amount per volume that the medium holds. One may read the clearance as the volume of plasma or blood freed of the substance per unit of time. One may read the MTD as the largest dose that counted as tolerated. For orientation: half-life means the time needed for the level to fall by half in the phase considered. As a reminder, the EC50 is the concentration needed to bring the measured effect to its halfway point. The pKa is the pH at which an ionisable group is half protonated.

Data set [1] has as its system KB-v. As to the kind of experiment: Inhibition of tumor growth in human KB-v cells expressing MDR1 xenografted clr:NU/NU-nuBR mouse assessed as change in tumor volume at 20 mg/kg, ip administered qd x 5 dosing schedule relative to control. Format: functional, organism-based. Set-up: dose 20 mg/kg. The essentials: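 Nude mice bearing contralateral sc KB-3-1 (2.5 million) and KB-v-1 (9 million) flank tumors, 250-500 mm³ at day 13-14, groups of 10-12. Paclitaxel 20 mg/kg/day ip in ethanol/Cremophor/saline (10:10:80), qd × 5. Volumes by calipers, (W² × L)/2, change from initial; % T/C versus control.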
(In general: A xenograft is tissue or cells of one species grown in another, often human tumour cells in immunodeficient mice.)

In data set [2] the target is Kinesin-like protein KIF3A (Homo sapiens, UniProt Q9Y496). Briefly: Inhibition of cloned human Kif3A.
Chain of Kinesin-like protein KIF3A (Q9Y496 whole entry): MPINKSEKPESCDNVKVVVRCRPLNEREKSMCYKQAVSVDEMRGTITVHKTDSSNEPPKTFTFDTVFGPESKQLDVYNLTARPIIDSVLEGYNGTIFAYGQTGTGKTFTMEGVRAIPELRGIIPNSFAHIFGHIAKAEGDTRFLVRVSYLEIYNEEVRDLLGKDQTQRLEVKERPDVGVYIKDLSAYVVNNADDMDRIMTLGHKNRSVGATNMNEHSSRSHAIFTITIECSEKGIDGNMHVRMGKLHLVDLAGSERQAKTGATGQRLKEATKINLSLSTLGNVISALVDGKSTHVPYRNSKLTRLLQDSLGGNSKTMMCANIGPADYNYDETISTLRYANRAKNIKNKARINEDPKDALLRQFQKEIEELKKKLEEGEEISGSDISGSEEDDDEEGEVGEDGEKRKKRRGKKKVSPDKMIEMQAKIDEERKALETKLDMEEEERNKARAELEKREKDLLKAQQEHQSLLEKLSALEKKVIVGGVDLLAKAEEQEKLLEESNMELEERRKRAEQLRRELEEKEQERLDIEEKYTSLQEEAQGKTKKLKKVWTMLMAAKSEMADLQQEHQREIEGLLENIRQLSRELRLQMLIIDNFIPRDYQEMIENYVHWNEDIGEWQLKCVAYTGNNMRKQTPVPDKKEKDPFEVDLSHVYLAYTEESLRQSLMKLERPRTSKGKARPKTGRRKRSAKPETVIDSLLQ
Data set [3] has as its system A2780. Briefly: Induction of mitotic arrest in human A2780 cells […] clr:NU/NU-nuBR mouse assessed as minimum plasma concentration required to induce maximum mitotic arrest after 22 hrs. It counts as functional.
Data set [4] addresses Voltage-gated inwardly rectifying potassium channel KCNH2 (Homo sapiens, UniProt Q12809).
Data set [5] can be described thus: Aqueous solubility at pH 4.3. It counts as physicochemical. Particulars: aqueous solution.
In data set [6] the test system is KB-v. Briefly: Inhibition of tumor growth in human KB-v cells expressing MDR1 xenografted clr:NU/NU-nuBR mouse assessed as change in tumor volume at 40 mg/kg, sc administered qd x 1 dosing schedule relative to control.
Data set [7] can be described thus: Clearance in dog at 0.4 mg/kg, iv. Format: ADME, organism-based, Canis lupus familiaris. Set-up: dose 0.4 mg/kg, route intravenous. The conditions noted are these: in vivo.
A further data set has as its target T1, Kinesin-1 heavy chain (Homo sapiens, UniProt P33176).
T1 sequence (P33176 whole entry): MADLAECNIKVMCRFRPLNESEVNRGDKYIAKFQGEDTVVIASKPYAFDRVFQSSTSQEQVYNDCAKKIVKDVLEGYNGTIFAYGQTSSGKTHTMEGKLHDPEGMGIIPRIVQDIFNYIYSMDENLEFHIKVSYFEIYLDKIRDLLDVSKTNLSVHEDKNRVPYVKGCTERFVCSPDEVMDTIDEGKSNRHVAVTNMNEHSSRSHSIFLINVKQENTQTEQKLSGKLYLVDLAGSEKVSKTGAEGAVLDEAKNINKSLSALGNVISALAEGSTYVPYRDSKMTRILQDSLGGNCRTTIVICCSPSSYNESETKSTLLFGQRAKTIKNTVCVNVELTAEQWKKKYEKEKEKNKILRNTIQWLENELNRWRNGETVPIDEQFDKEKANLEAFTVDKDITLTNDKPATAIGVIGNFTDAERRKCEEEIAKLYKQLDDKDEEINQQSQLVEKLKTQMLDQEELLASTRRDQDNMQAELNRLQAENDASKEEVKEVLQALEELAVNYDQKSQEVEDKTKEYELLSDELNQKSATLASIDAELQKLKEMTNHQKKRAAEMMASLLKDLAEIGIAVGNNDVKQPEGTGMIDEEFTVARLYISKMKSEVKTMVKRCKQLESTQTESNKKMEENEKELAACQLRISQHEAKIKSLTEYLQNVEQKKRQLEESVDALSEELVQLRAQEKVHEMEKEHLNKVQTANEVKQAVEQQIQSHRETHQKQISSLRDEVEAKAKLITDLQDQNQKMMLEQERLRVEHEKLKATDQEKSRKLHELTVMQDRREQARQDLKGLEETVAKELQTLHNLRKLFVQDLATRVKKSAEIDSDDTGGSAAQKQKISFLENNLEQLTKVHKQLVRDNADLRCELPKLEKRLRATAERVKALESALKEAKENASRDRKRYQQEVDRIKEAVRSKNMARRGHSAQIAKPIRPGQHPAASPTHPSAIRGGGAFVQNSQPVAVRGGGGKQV
Briefly: Inhibition of cloned human uKHC.

The nature of data set [8]: Toxicity in clr:NU/NU-nuBR mouse assessed as maximum tolerated dose after 24 hrs. The conditions noted are these: in vivo. It counts as organism-based. The essentials: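 Naive, non-xenografted mice, in a large cohort. Drug was given by continuous delivery from subcutaneously implanted osmotic minipumps over 24 h. The maximum tolerated dose was set with survival as the end point, and peripheral blood counts were followed to assess myelosuppression.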

Data set [9] is described as follows: Half life in rhesus monkey at 0.4 mg/kg, iv. Format: ADME, organism-based, Macaca mulatta. Set-up: dose 0.4 mg/kg, route intravenous. The conditions noted are these: in vivo.
Data set [10] in a line: Volume of distribution at steady state in rat at 1 mg/kg, iv. Format: ADME, organism-based. Set-up: dose 1 mg/kg, route intravenous. The conditions noted are these: in vivo, read-out: Vdss.
The nature of data set [11]: Inhibition of human KSP in presence of 30% mouse serum. Put shortly: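 KSP ATPase assay as the primary one (0.25 nM KSP motor domain, microtubules, 1 mM ATP, pH 6.8, 3 h at RT, quinaldine red phosphate read-out), run with 30% mouse serum dialysed against reaction buffer (12-14 kDa cutoff). Mean of at least 3 experiments unless noted.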
Data set [12] in a line: Ratio of IC50 for induction of mitotic arrest in human […] to IC50 for induction of mitotic arrest in […] human KB-V-1 cells. Format: functional. Put shortly:
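Phospho-nucleolin mitotic-arrest assay in parental KB-3-1 and MDR1-overexpressing KB-V-1 cells (>500-fold higher MDR1 mRNA). Cells were treated in triplicate for 16 h across 10 000 to 0.1 nM (11-point, half-log series; 0.1% DMSO final). Total nucleolin was bead-captured from lysates and phospho-nucleolin detected by TG3 antibody plus a ruthenium-labelled secondary. Ratio = IC50 (KB-V-1) / IC50 (KB-3-1).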

A short description of data set [13]: Volume of distribution at steady state in dog at 0.4 mg/kg, iv. Set-up: dose 0.4 mg/kg, route intravenous. Format: ADME, organism-based, Canis lupus familiaris. The conditions noted are these: in vivo, read-out: Vdss.
Data set [14] has as its target Centromere-associated protein E (Homo sapiens, UniProt Q02224). As to the kind of experiment: Inhibition of cloned human CENP-E.
Data set [15] is described as follows: Inhibition of tubulin polymerization at 20 uM. The essentials: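 Tubulin at 2.5 mg/mL with 0.5 mM GTP in 80 mM K-PIPES pH 6.8, 1 mM MgCl2, 1 mM EGTA; compound at 20 µM final from DMSO; 37 °C. Light scattering read at 320 and 340 nm every 30 s for 75 min, with paclitaxel and colchicine (20 µM) controls.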
A short description of data set [16]: Half life in rat at 1 mg/kg, iv. Format: ADME, organism-based. Set-up: dose 1 mg/kg, route intravenous. Particulars: in vivo.
Data set [17] has as its system A2780. Briefly: Induction of mitotic arrest in human A2780 cells expressing MDR1 after 16 hrs. It counts as functional, cell-based. Particulars: A2780, 16 h.
Data set [18] in a line: Clearance in rhesus monkey at 0.4 mg/kg, iv. It counts as ADME, organism-based, Macaca mulatta. Set-up: dose 0.4 mg/kg, route intravenous. The conditions noted are these: in vivo.
Data set [19] can be described thus: Dissociation constant, pKa by Sirius GLpKa titrator. Format: physicochemical. Put shortly: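 Potentiometric pKa measured on a Sirius GLpKa titrator; mean of n = 3 determinations unless marked as a single determination.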
Data set [20] deals with Kinesin-like protein KIF14 (Homo sapiens, UniProt Q15058). Briefly: Inhibition of cloned human Kif14.
Chain of Kinesin-like protein KIF14 (Q15058 whole entry): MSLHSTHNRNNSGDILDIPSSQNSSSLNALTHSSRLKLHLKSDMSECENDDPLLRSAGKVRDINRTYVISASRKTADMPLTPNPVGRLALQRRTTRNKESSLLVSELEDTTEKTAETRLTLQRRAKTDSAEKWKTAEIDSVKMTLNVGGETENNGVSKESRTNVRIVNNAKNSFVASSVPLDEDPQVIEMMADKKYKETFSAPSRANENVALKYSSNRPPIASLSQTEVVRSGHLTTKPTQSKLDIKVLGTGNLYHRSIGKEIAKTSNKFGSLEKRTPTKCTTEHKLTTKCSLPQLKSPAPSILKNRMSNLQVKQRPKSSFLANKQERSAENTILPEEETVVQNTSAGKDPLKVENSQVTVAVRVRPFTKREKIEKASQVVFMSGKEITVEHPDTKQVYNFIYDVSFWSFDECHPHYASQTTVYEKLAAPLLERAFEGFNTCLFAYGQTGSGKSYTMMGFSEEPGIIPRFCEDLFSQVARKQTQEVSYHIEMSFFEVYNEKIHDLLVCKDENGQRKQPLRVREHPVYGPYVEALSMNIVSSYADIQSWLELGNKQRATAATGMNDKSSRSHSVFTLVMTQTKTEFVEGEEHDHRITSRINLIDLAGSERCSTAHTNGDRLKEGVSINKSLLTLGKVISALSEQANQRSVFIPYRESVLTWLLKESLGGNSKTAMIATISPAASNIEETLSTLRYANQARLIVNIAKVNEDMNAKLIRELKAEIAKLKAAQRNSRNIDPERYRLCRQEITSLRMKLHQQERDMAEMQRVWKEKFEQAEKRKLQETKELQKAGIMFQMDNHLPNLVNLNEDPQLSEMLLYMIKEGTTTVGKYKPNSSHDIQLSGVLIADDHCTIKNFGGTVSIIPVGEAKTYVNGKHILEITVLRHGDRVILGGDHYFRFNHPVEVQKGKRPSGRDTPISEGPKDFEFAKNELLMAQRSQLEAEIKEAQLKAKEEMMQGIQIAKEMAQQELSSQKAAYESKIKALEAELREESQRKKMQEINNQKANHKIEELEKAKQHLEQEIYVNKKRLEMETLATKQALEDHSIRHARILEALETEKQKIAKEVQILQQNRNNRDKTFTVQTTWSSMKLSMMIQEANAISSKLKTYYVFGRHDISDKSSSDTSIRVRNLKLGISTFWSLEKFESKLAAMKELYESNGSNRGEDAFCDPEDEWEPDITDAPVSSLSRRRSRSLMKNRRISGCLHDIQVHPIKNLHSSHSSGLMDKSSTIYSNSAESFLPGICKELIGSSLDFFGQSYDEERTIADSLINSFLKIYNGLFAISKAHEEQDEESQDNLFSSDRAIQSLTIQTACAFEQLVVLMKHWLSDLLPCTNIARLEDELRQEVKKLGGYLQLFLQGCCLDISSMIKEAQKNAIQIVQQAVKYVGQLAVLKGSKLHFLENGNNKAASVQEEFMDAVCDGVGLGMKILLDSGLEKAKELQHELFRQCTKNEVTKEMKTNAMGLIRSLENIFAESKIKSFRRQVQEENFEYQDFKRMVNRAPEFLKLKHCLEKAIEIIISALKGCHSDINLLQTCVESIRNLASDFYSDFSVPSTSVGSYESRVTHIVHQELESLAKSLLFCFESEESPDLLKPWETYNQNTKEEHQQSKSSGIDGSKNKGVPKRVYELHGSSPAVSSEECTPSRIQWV
Data set [21] in a line: Toxicity in human A2780 cells xenografted clr:NU/NU-nuBR mouse assessed as maximum tolerated dose. Format: organism-based. Particulars: in vivo. The essentials:
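Maximum tolerated dose was set in protocols in naive mice that varied dose, vehicle and frequency, with survival as the end point and peripheral blood counts tracked. The schedule was sc injection every 4 days × 3 in saline acidified to pH 4.0, 100 µL per dose.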

The test system of data set [22] is A2780. As to the kind of experiment: Inhibition of tumor growth in human A2780 cells xenografted clr:NU/NU-nuBR mouse assessed as change in tumor volume at 100 mg/kg, sc administered q4d x 3 dosing schedule.

Chain of Voltage-gated inwardly rectifying potassium channel KCNH2 (Q12809 whole entry): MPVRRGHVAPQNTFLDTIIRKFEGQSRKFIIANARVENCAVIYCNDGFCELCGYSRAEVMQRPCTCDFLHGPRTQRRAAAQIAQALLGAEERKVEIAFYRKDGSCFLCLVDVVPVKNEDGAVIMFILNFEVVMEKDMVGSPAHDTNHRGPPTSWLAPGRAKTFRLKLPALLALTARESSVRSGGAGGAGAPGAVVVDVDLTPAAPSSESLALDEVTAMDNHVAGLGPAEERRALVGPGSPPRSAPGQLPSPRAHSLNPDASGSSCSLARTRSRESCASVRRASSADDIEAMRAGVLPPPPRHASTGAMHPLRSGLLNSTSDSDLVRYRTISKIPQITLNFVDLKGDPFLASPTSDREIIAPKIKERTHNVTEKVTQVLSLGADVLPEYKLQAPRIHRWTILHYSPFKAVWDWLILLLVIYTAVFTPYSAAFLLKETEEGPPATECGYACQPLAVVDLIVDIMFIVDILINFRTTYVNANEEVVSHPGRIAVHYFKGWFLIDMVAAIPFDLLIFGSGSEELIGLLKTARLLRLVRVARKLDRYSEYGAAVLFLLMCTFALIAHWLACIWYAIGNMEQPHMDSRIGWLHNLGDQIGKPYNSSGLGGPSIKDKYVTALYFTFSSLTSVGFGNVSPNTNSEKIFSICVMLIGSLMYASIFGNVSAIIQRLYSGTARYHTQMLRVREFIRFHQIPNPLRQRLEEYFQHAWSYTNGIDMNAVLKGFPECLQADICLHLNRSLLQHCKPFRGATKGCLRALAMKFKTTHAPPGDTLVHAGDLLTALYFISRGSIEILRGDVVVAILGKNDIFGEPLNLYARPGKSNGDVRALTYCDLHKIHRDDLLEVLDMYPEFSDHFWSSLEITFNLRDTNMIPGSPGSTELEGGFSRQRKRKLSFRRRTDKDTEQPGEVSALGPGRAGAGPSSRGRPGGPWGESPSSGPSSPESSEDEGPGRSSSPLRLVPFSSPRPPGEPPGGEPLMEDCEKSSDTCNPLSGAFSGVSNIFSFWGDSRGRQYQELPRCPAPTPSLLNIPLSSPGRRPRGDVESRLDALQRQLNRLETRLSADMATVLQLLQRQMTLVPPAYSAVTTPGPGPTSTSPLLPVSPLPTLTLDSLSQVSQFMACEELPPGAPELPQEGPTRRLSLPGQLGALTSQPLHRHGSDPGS

`CN1CC[C@H](N(C)C(=O)N2CC(c3cc(F)ccc3F)=C[C@@]2(CO)c2ccccc2)[C@H](F)C1`: the outcome (in the data set with KB-v [1]; in data set [15]) was inactive. In addition, the IC50 is above 50 µM in data set [2]; 20.5 µM in data set [4]; above 50 µM on Kinesin-1 heavy chain; 0.0291 µM in data set [11]; above 50 µM in [14]; above 50 µM in data set [20]. The EC90 in the data set on A2780 [3] was found to be 0.094 µM. Moreover, the solubility in [5] was above 50 mg/mL. The result with KB-v [6] and in the data set on A2780 [22] was Active. Besides, the clearance in data set [7] was determined as 15.1 mL/min/kg; in data set [18], 23.1 mL/min/kg. The maximum tolerated dose (MTD) at 24 h in [8] worked out at 12 mg/kg. In addition, the half-life in data set [9] and in data set [16] was 1 h in each case. Moreover, the Vd in data set [10] is 3 L/kg; in data set [13], 1.6 L/kg. Also, the Ratio in data set [12] worked out at 4.5. The compound further yielded a concentration for a half-maximal effect (EC50) with A2780 [17] of 0.0053 µM. Also, the pKa in [19] is 7.6. The MTD in [21] was 100 mg/kg.
